One molecule from ChEMBL document CHEMBL4152204, “Discovery of N-hydroxy-3-alkoxybenzamides as direct acid sphingomyelinase inhibitors using a ligand-based pharmacophore model” (Eur J Med Chem, 2018) can be followed below.

Test [1] relates to NIH3T3. Nature of the test: Cytoprotective activity against UV-induced apoptosis in mouse NIH/3T3 cells assessed as necrotic cells at 60 uM preincubated for 20 hrs followed by UV irradiation for 5 mins and measured after 24 hrs by flow cytometric analysis (reference value: 1.5%). The class given is functional. In general terms: Flow cytometry measures light scatter and fluorescence of single cells or particles in a stream.

The subject of test [2] is NIH3T3. Nature of the test: Cytoprotective activity against UV-induced apoptosis in mouse NIH/3T3 cells assessed as early apoptotic cells at 60 uM preincubated for 20 hrs followed by UV irradiation for 5 mins and measured after 24 hrs by flow cytometric analysis (reference value: 79.5%). In kind it is functional.
Test [3] concerns NIH3T3. Nature of the test: Cytoprotective activity against UV-induced apoptosis in mouse NIH/3T3 cells assessed as late apoptotic cells at 10 uM preincubated for 20 hrs followed by UV irradiation for 5 mins and measured after 24 hrs by flow cytometric analysis (reference value: 6.4%). In kind it is functional.
Test [4] has as its system NIH3T3. Nature of the test: Cytotoxicity against mouse NIH/3T3 cells after 24 hrs by MTT assay. The class given is cell-based. As to conditions: NIH3T3, 24 h.
Test [5] relates to NIH3T3. Nature of the test: Inhibition of LPS-induced IL-6 production in mouse NIH/3T3 cells preincubated for 20 hrs followed by LPS-stimulation and measured after 6 hrs by ELISA. In kind it is functional, cell-based. The gist of the method: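 NIH3T3 cells (DMEM, 10% FBS) seeded at 2*10⁵ per well overnight, inhibitor 20 h, then LPS to 50 ng/mL for a further 6 h; IL-6 or IL-8 measured by ELISA; compared with LPS-only and control groups.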

In test [6] the test system is NIH3T3. Nature of the test: Cytoprotective activity against UV-induced apoptosis in mouse NIH/3T3 cells assessed as early apoptotic cells at 10 uM preincubated for 20 hrs followed by UV irradiation for 5 mins and measured after 24 hrs by flow cytometric analysis (reference value: 79.5%). The class given is functional.
Test [7] has as its target T1, Sphingomyelin phosphodiesterase 2 (Homo sapiens) (UniProt O60906).
T1 sequence (whole entry): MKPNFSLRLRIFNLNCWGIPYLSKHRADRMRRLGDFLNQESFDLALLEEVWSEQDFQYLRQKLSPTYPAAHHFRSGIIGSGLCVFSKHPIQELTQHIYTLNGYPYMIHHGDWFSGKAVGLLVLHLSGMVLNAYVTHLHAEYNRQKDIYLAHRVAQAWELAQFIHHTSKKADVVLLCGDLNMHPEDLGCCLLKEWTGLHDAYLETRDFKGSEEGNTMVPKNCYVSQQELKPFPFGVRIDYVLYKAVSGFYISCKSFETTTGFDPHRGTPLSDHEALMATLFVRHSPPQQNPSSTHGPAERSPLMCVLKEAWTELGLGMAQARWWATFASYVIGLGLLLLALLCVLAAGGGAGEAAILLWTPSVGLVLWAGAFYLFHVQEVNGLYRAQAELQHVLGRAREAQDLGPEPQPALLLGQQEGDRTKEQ
Nature of the test: Inhibition of neutral sphingomyelinase (unknown origin) assessed as reduction in NBD-ceramide release at 100 uM by TLC based fluorescence assay.

For test [8], the system named is NIH3T3. Nature of the test: Cytoprotective activity against UV-induced apoptosis in mouse NIH/3T3 cells assessed as viable cells at 40 uM preincubated for 20 hrs followed by UV irradiation for 5 mins and measured after 24 hrs by flow cytometric analysis (reference value: 12.6%). In kind it is functional. Conditions: NIH3T3, light or radiation study, read-out: Activity.

Test [9] has as its system NIH3T3. Nature of the test: Cytoprotective activity against UV-induced apoptosis in mouse NIH/3T3 cells assessed as necrotic cells at 20 uM preincubated for 20 hrs followed by UV irradiation for 5 mins and measured after 24 hrs by flow cytometric analysis (reference value: 1.5%). In kind it is functional.
Test [10] has as its target T2, Sphingomyelin phosphodiesterase (Mus musculus) (UniProt Q04519).
T2 sequence (whole entry): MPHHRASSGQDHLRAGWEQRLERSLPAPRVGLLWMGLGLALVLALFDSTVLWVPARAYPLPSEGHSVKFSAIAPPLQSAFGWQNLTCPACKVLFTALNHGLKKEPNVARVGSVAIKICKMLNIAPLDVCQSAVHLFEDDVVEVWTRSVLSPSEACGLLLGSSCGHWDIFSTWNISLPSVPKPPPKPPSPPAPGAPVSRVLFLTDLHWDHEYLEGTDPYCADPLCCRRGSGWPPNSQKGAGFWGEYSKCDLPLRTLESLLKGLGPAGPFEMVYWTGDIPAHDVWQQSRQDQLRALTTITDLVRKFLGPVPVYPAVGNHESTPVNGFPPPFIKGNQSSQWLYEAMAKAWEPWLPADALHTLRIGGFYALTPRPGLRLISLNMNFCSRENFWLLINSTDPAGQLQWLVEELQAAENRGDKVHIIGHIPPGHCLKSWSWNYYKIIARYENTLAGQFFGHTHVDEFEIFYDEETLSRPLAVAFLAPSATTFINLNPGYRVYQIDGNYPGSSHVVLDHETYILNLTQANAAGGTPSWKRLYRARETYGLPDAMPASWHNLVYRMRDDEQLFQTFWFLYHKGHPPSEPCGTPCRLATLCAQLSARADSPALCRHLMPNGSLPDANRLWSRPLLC
Nature of the test: Inhibition of acid sphingomyelinase in mouse NIH/3T3 cells assessed as decrease in ceramide levels after 20 hrs by LC-MS/MS analysis. The class given is cell-based. The gist of the method: (§1)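 NIH3T3 cells in DMEM with 10% FBS, 37 °C, 5% CO₂; at 90% confluence given fresh medium plus inhibitor (5, 10, 20 µM) for 20 h; total ceramides and sphingomyelin quantified by LC-MS-MS versus untreated control; mean ± SD of three independent experiments, Student's t-test.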

For test [11], the system named is NIH3T3. Nature of the test: Cytoprotective activity against UV-induced apoptosis in mouse NIH/3T3 cells assessed as viable cells at 10 uM preincubated for 20 hrs followed by UV irradiation for 5 mins and measured after 24 hrs by flow cytometric analysis (reference value: 12.6%). In kind it is functional. Conditions: NIH3T3, light or radiation study, read-out: Activity.

In test [12] the target is T2, Sphingomyelin phosphodiesterase (Mus musculus). Nature of the test: Inhibition of acid sphingomyelinase in mouse NIH/3T3 cells assessed as ceramide levels at 20 uM after 20 hrs by LC-MS/MS analysis relative to control. In kind it is cell-based. The gist of the method: as §1

In general, IC50 refers to the concentration needed to halve the response being measured. High values mean lower potency, low ones higher potency. As usually defined, the inhibition is the change of the read-out against control, counted positive when it falls.

The source made the active and inactive calls. No cut-off for these calls is given here.

Take `CCCCCCCCCCOc1cc(C(=O)NO)ccc1OC`: the Activity with NIH3T3 [1] was 0.6%; in the test with NIH3T3 [2], 55.7%; with NIH3T3 [3], 11%; in the test with NIH3T3 [6], 42.1%; in the test with NIH3T3 [9], 0.2%. In the test with NIH3T3 [4], this molecule returned an IC50 of 51.4 µM. For the same molecule, the inhibition entry in the test with NIH3T3 [5] was “Dose-dependent effect”; in [10], “Dose-dependent effect”; in [12], 42.6%. In addition, the inhibition result in test [7] is “inactive”. In the test with NIH3T3 [8], the viability at 40 µM came to 50.9%. Moreover, the viability at 10 µM in the test with NIH3T3 [11] worked out at 46.9%.
